According to ChEMBL document CHEMBL1156568, “3-(1H-tetrazol-5-yl)-1,4,5,6-tetrahydro-cyclopentapyrazole (MK-0354): a partial agonist of the nicotinic acid receptor, G-protein coupled receptor 109a, with antilipolytic but no vasodilatory activity in mice” (J Med Chem, 2008):
pIC50: −log10 of the molar value. Active and inactive are the calls of the source. No cut-off for these calls is given here.

Experiments:
Mus musculus [1] = assay: Reduction in plasma FFA level in ip dosed C57BL/6 mouse; assay type: functional; settings: C57BL/6, Plasma
Method in brief: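 Male C57BL/6 mice, at least 8 weeks old, fasted 16 h, then dosed ip in saline. Plasma FFA was measured by an enzymatic NEFA assay, and compound levels in the same plasma by LC-MS/MS.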

Mus musculus [2] = species on record: Mus musculus; assay: Vasodilation effect in C57BL/6 mouse assessed as increase in blood flow relative to baseline; assay type: functional, organism-based
Method in brief: (§1)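 Male C57BL/6 mice, 8-10 weeks, ~25 g, anesthetized with Nembutal ip (80 mg/kg). After 10 min, ear blood flow was recorded by laser Doppler imaging: 3 min baseline, then ip dosing (5 mL/kg) through a preinserted syringe, reading ~15 min. Vehicle was PBS, 40% HPBCD or 0.5% methylcellulose. Result expressed as % change in perfusion over baseline.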

Mus musculus [3] = species on record: Mus musculus; assay: Inhibition of PGD2-induced vasodilation response in C57BL/6 mouse assessed as blood flow; assay type: functional, organism-based; method in brief: as §1
Adipocyte = assay: Inhibition isoproterenol-stimulated lipolysis in human adipocytes
Mus musculus [4] = species on record: Mus musculus; assay: Inhibition of nicotinic acid-induced vasodilation response in C57BL/6 mouse assessed as blood flow; assay type: functional, organism-based; method in brief: as §1
[5] = target: Hydroxycarboxylic acid receptor 3 (Homo sapiens) (UniProt P49019); assay: Agonist activity against GPR109b assessed as forskolin-induced cAMP accumulation relative to nicotinic acid; assay type: functional
[6] = Volume of distribution in C57BL/6 mouse at 5 mg/kg, iv and 10 mg/kg, po; assay type: ADME, organism-based; settings: in vivo
Method in brief: (§2)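 Male C57BL/6 mice dosed IV at 5.0 mg/kg in PBS, or by oral gavage at 10 mg/kg in PBS. Clearance is blood clearance. Cmax and Tmax come from oral dosing. Half-life is terminal. Oral bioavailability is also reported.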

[7] = Half life in C57BL/6 mouse at 5 mg/kg, iv and 10 mg/kg, po; assay type: ADME, organism-based; settings: in vivo; method in brief: as §2
[8] = Oral bioavailability in C57BL/6 mouse at 10 mg/kg, po; assay type: ADME, organism-based; settings: in vivo; method in brief: as §2
[9] = Cmax in C57BL/6 mouse at 5 mg/kg, iv and 10 mg/kg, po; assay type: ADME, organism-based; settings: in vivo; method in brief: as §2
[10] = Tmax in C57BL/6 mouse at 5 mg/kg, iv and 10 mg/kg, po; assay type: ADME, organism-based; settings: in vivo; method in brief: as §2

Hydroxycarboxylic acid receptor 3 (Homo sapiens), sequence (P49019 whole entry): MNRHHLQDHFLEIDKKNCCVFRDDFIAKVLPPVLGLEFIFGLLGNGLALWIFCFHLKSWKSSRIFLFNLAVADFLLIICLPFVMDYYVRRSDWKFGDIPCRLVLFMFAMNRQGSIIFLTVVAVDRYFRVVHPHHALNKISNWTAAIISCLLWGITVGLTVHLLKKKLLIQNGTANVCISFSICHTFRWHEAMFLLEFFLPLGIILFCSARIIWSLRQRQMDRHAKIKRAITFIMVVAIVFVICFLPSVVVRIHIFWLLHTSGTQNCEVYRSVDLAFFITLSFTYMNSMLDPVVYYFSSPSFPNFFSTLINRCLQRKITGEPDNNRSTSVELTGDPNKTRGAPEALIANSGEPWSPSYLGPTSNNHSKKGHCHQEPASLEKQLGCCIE

## O=C(O)c1cccnc1 [NIACIN]
Mus musculus [1]
  ED50: 9.7 mg/kg

## O=C(O)c1n[nH]c2c1CCC2
Mus musculus [2]
  Activity: Dose-dependent effect

## C1Cc2[nH]nc(-c3nn[nH]n3)c2C1
Mus musculus [3]
  Activity: inactive
Adipocyte
  pIC50: 5.51
Mus musculus [4]
  Activity: Active
Mus musculus [1]
  ED50: 3.1 mg/kg
[5]
  Activity: inactive

## C1Cc2[nH]nc(-c3nnn[nH]3)c2C1
[6]
  Vd: 13 L/kg
[7]
  half-life: 10 h
[8]
  bioavailability: 93%
[9]
  Cmax: 16 µM
[10]
  Tmax: 4.98 min
